Experimental data taken from ChEMBL document CHEMBL1137753, “Insecticidal heterolignans--tubuline polymerization inhibitors with activity against chewing pests” (Bioorg Med Chem, 2009).
The source made the active and inactive calls. Unless noted, the rule behind the calls is not given here.

Experiments:
[1] = system: Spodoptera frugiperda; assay: Insecticidal activity against Spodoptera frugiperda larvae in disk of maize leaf at 500 g/ha treated as spray; format: functional, organism-based
In short: (§1)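 The same acetone/DMF/emulsifier formulation, diluted in emulsifier-containing water, was sprayed onto maize leaf disks. Dried disks were infested with fall armyworm larvae and mortality was assessed after a set time. "+" denotes ≥80% larvae killed; n.a. denotes no larvae killed.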

[2] = system: Sf9; assay: Cytotoxicity against Spodoptera frugiperda Sf9 cells assessed as chromatin condensation at 0.14 ppm after 48 hrs by fluorescence microscopy; format: functional, cell-based
In short: (§2)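 Sf9 cells seeded in 8-well slide chambers the day before, then exposed to compound for 48 h. After two PBS washes, cells were fixed in ice-cold methanol for 10 min on ice, given two short acetone washes, rehydrated in PBS and stained with Dapi (2 µM) for 30 min. Chromatin condensation/fragmentation scored by fluorescence microscopy with a x40 objective.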

[3] = system: CHO; assay: Cytotoxicity against CHO cells assessed as chromatin condensation after 48 hrs by fluorescence microscopy; format: cell-based, Cricetulus griseus; settings: chinese hamster
In short: (§3)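 Sf9 or CHO cells were seeded in chamber slides the day before treatment and exposed to compound for 48 h. They were then PBS-washed, fixed in ice-cold methanol for 10 min on ice, and rinsed with acetone. After rehydration in PBS, cells were stained with 2 µM DAPI for 30 min. Nuclei were examined by fluorescence microscopy (×40) for chromatin condensation or fragmentation.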

[4] = system: CHO; assay: Cytotoxicity against CHO cells assessed as chromatin condensation after 24 hrs by fluorescence microscopy; format: cell-based, Cricetulus griseus; settings: chinese hamster
[5] = species: Bos taurus; assay: Inhibition of bovine tubulin polymerization
In short: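 Tubulin (>99% pure, 300 µg/sample) was suspended at 4 °C in G-PEM buffer (80 mM PIPES, 2 mM MgCl2, 0.5 mM EGTA, 1.0 mM GTP, pH 6.9) plus 5% glycerol, with or without compound. Colchicine and taxol served as standards. Polymerization at 37 °C was followed as absorbance at 340 nm every 1 min for up to 60 min.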

[6] = system: Phaedon cochleariae; assay: Insecticidal activity against Phaedon cochleariae larvae in disk of Chinese cabbage leaf treated as spray; format: functional, organism-based
[7] = system: Spodoptera frugiperda; assay: Insecticidal activity against Spodoptera frugiperda larvae in disk of maize leaf treated as spray; format: functional, organism-based
[8] = system: Sf9; assay: Cytotoxicity against Spodoptera frugiperda Sf9 cells assessed as chromatin condensation at 10 ppm after 48 hrs by fluorescence microscopy; format: functional, cell-based; in short: as §3
[9] = system: Sf9; assay: Cytotoxicity against Spodoptera frugiperda Sf9 cells assessed as chromatin condensation at >10 ppm after 48 hrs by fluorescence microscopy; format: functional, cell-based; in short: as §2
[10] = system: Sf9; assay: Cytotoxicity against Spodoptera frugiperda Sf9 cells assessed as chromatin condensation at 1 ppm after 48 hrs by fluorescence microscopy; format: functional, cell-based; in short: as §3
[11] = system: Phaedon cochleariae; assay: Insecticidal activity against Phaedon cochleariae larvae in disk of Chinese cabbage leaf at 500 g/ha treated as spray; format: functional, organism-based
In short: (§4)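 This was sprayed on Chinese cabbage leaf disks. Once dry, disks were infested with mustard beetle larvae and mortality was scored after a set time. "+" denotes ≥80% larvae killed; n.a. denotes none killed.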

[12] = system: Sf9; assay: Cytotoxicity against Spodoptera frugiperda Sf9 cells assessed as chromatin condensation at 3 ppm after 48 hrs by fluorescence microscopy; format: functional, cell-based; in short: as §3
[13] = system: Phaedon cochleariae; assay: Insecticidal activity against Phaedon cochleariae larvae in disk of Chinese cabbage leaf at 4 g/ha treated as spray; format: functional, organism-based; in short: as §4
[14] = system: Phaedon cochleariae; assay: Insecticidal activity against Phaedon cochleariae larvae in disk of Chinese cabbage leaf at 20 g/ha treated as spray; format: functional, organism-based; in short: as §4
[15] = system: Spodoptera frugiperda; assay: Insecticidal activity against Spodoptera frugiperda larvae in disk of maize leaf at 20 g/ha treated as spray; format: functional, organism-based
In short: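 Maize leaf disks (Zea mays) were sprayed, allowed to dry, then populated with S. frugiperda larvae. Mortality was scored after the desired time; '+' means at least 80% of larvae killed, 'n.a.' means none killed.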

[16] = system: Phaedon cochleariae; assay: Insecticidal activity against Phaedon cochleariae larvae in disk of Chinese cabbage leaf at 100 g/ha treated as spray; format: functional, organism-based; in short: as §4
[17] = system: Spodoptera frugiperda; assay: Insecticidal activity against Spodoptera frugiperda larvae in disk of maize leaf at 100 g/ha treated as spray; format: functional, organism-based; in short: as §1
[18] = system: Spodoptera frugiperda; assay: Insecticidal activity against Spodoptera frugiperda larvae in disk of maize leaf at 4 g/ha treated as spray; format: functional, organism-based; in short: as §1

SMILES: COc1cc(C2C3=C(COC3=O)Nc3cc4c(cc32)OCO4)cc2c1OCO2 (stereo unspecified)
- Activity [1]: Active

SMILES: COc1cc2c(c(OC)c1OC)-c1ccc(OC)c(=O)cc1[C@@H](NC(C)=O)CC2 [COLCHICINE]
- Activity [2]: Active
- Activity [3]: Toxic
- Activity [4]: Toxic
- inhibition [5]: Active

SMILES: CC(=O)O[C@H]1C(=O)[C@@]2(C)[C@H]([C@H](OC(=O)c3ccccc3)[C@]3(O)C[C@H](OC(=O)[C@H](O)[C@@H](NC(=O)c4ccccc4)c4ccccc4)C(C)=C1C3(C)C)[C@]1(OC(C)=O)CO[C@@H]1C[C@@H]2O
- inhibition [5]: inactive

SMILES: O=C1OCC2=C1C(c1ccccc1Cl)c1cc3c(cc1N2)OCO3 (stereo unspecified)
- Activity [6]: inactive
- Activity [7]: inactive
- Activity [3]: Toxic
- Activity [4]: Toxic
- Activity [8]: Active

SMILES: COc1cc(OC)cc([C@@H]2C3=C(COC3=O)Nc3cc(OC)ccc32)c1
- Activity [9]: Active
- Activity [3]: Toxic
- Activity [4]: Toxic

SMILES: O=C1OCC2=C1C(c1cc(Br)cs1)c1cc3c(cc1N2)OCO3 (stereo unspecified)
- Activity [6]: inactive
- Activity [1]: Active

SMILES: CCN1C2=C(C(=O)OC2)C(c2cc(OC)cc(OC)c2)c2cc3c(cc21)OCO3 (stereo unspecified)
- Activity [1]: Active
- Activity [3]: Toxic
- Activity [4]: Toxic
- Activity [10]: Active
- Activity [11]: Active

SMILES: COc1cc(OC)cc(C2C3=C(CC(C)OC3=O)Nc3cc4c(cc32)OCO4)c1 (stereo unspecified)
- Activity [1]: Active
- Activity [11]: Active

SMILES: O=C1CCC2=C1C(c1cccc(Cl)c1)c1cc3c(cc1N2)OCO3 (stereo unspecified)
- Activity [6]: inactive
- Activity [7]: inactive
- Activity [3]: Toxic
- Activity [4]: Toxic
- Activity [12]: Active

SMILES: COc1cc(OC)cc(C2C3=C(COC3=O)Nc3c(OC)cc(OC)cc32)c1 (stereo unspecified)
- Activity [1]: Active
- Activity [13]: Active

SMILES: COc1ccc(C2C3=C(COC3=O)Nc3cc4c(cc32)OCO4)cc1OC (stereo unspecified)
- Activity [6]: inactive
- Activity [7]: inactive
- Activity [3]: Toxic
- Activity [4]: Toxic
- Activity [12]: Active

SMILES: COc1cc(OC)cc(C2C3=C(COC3=O)Nc3cc(OC(C)C)ccc32)c1 (stereo unspecified)
- Activity [6]: inactive
- Activity [1]: Active
- Activity [3]: Toxic
- Activity [4]: Toxic
- Activity [12]: Active

SMILES: COc1ccc2c(c1)C(c1cc(OC)c(OC)c(OC)c1)C1=C(COC1=O)N2 (stereo unspecified)
- Activity [7]: inactive
- Activity [14]: Active

SMILES: COc1cc(OC)cc([C@H]2C3=C(COC3=O)Nc3cc(OC)ccc32)c1
- Activity [2]: Active

SMILES: COc1cc(C2C3=C(COC3=O)Nc3cc4c(cc32)OCO4)cc(OC)c1OC (stereo unspecified)
- Activity [7]: inactive
- Activity [14]: Active

SMILES: COc1ccc2c(c1)NC1=C(C(=O)OC1)C2c1cc(OC)c(OC)c(OC)c1 (stereo unspecified)
- Activity [15]: Active
- Activity [11]: Active

SMILES: O=C1OCC2=C1C(c1cc(Br)c3c(c1)OCO3)c1cc3c(cc1N2)OCO3 (stereo unspecified)
- Activity [16]: Active
- Activity [1]: Active

SMILES: COc1cc(OC)cc(C2C3=C(COC3=O)Nc3ccc(OC)cc32)c1 (stereo unspecified)
- Activity [17]: Active
- Activity [14]: Active

SMILES: COc1cc(OC)cc(C2C3=C(Nc4cc5c(cc42)OCO5)C(C)OC3=O)c1 (stereo unspecified)
- Activity [16]: Active
- Activity [1]: Active

SMILES: COc1cc(OC)cc(C2C3=C(COC3=O)Nc3cc(OC)c(C)cc32)c1 (stereo unspecified)
- Activity [1]: Active
- Activity [14]: Active

SMILES: COc1ccc2c(c1)OC1=C(C(=O)OC1)C2c1cc(Cl)cc(Cl)c1 (stereo unspecified)
- Activity [6]: inactive
- Activity [1]: Active

SMILES: O=C1OCC2=C1C(c1cncc(-c3ccc(F)cc3)c1)c1cc3c(cc1N2)OCO3 (stereo unspecified)
- Activity [16]: Active
- Activity [1]: Active

SMILES: COc1cc(OC)cc(C2C3=C(COC3=O)Nc3cc4c(cc32)OCO4)c1 (stereo unspecified)
- Activity [15]: Active
- Activity [14]: Active

SMILES: COc1cc(OC)cc(C2C3=C(COC3=O)Nc3c(OC)cc(C)cc32)c1 (stereo unspecified)
- Activity [1]: Active
- Activity [14]: Active

SMILES: COc1ccc2c(c1OC)OC1=C(C(=O)OC1)C2c1cc(Cl)cc(Cl)c1 (stereo unspecified)
- Activity [6]: inactive
- Activity [1]: Active

SMILES: O=C1OCC2=C1C(c1cc(C(F)(F)F)cc(Cl)c1F)c1cc3c(cc1N2)OCO3 (stereo unspecified)
- Activity [17]: Active
- Activity [14]: Active

SMILES: CN1OC(C)(C)C2=C(C1=O)C(c1cccc(Cl)c1)c1cc3c(cc1N2)OCO3 (stereo unspecified)
- Activity [6]: inactive
- Activity [1]: Active

SMILES: COc1c(Cl)cc(C2C3=C(COC3=O)Nc3cc4c(cc32)OCO4)cc1Cl (stereo unspecified)
- Activity [17]: Active
- Activity [16]: Active

SMILES: O=C1OCC2=C1C(c1cc(F)c(F)c(F)c1)c1cc3c(cc1N2)OCO3 (stereo unspecified)
- Activity [6]: inactive
- Activity [1]: Active

SMILES: CC(C)Oc1cccc(C2C3=C(COC3=O)Nc3cc4c(cc32)OCO4)c1 (stereo unspecified)
- Activity [6]: inactive
- Activity [1]: Active

SMILES: COc1ccc(C2C3=C(COC3=O)Nc3cc4c(cc32)OCO4)cn1 (stereo unspecified)
- Activity [1]: Active
- Activity [11]: Active

SMILES: COc1cc(OC)cc(C2C3=C(COC3=O)Nc3cc(OC)c(OC)cc32)c1 (stereo unspecified)
- Activity [1]: Active
- Activity [3]: Toxic
- Activity [4]: Toxic
- Activity [10]: Active
- Activity [11]: Active

SMILES: COc1cc(OC)cc(C2C3=C(COC3=O)Nc3cc(OC)cc(OC)c32)c1 (stereo unspecified)
- Activity [16]: Active
- Activity [1]: Active

SMILES: CCOc1ccc2c(c1)NC1=C(C(=O)OC1)C2c1cc(OC)cc(OC)c1 (stereo unspecified)
- Activity [2]: Active
- Activity [3]: Toxic
- Activity [4]: Toxic
- Activity [11]: Active
- Activity [18]: Active

SMILES: N#Cc1cccc(C2C3=C(COC3=O)Nc3cc4c(cc32)OCO4)c1 (stereo unspecified)
- Activity [6]: inactive
- Activity [1]: Active

SMILES: COc1cc(OC)cc(C2C3=C(COC3=O)Nc3c2ccc(OC)c3OC)c1 (stereo unspecified)
- Activity [2]: Active
- Activity [3]: Toxic
- Activity [4]: Toxic
- Activity [18]: Active
- Activity [14]: Active
- inhibition [5]: Active

SMILES: COc1cc(OC)cc(C2C3=C(COC3=O)Nc3cc(OC)ccc32)c1 (stereo unspecified)
- Activity [18]: Active
- Activity [14]: Active

SMILES: COc1cc(C2C3=C(COC3=O)Nc3cc4c(cc32)OCO4)ccc1Cl (stereo unspecified)
- Activity [1]: Active
- Activity [11]: Active
